The source made the active and inactive calls. The calls are words filed in the database; no cut-off is given here.
Experiments:
Candida albicans [1] = assay: Induction of apoptosis in Candida albicans ATCC 90028 protoplast assessed as viable cells at 20 uM after 48 hrs Annexin V-FITC/propidium iodide staining based flow cytometric analysis (reference value: 96.38 +/- 2.05%); format: functional
Candida albicans [2] = assay: (§1) Antifungal activity against Candida albicans ATCC 90028 infected in Galleria mellonella larvae infected with 20 uM compound pre-treated cell suspensions assessed as larvae survival incubated in dark for 144 hrs at 30 degC and measured every 24 hrs (reference value: 80%); format: functional
Candida albicans [3] = assay: Antifungal activity against Candida albicans ATCC 90028 infected in Galleria mellonella larvae infected with 20 uM compound pre-treated cell suspensions assessed as cocoon formation incubated in dark for 144 hrs at 30 degC and measured every 24 hrs (reference value: 65%); format: organism-based
Candida albicans [4] = assay: as §1, with “reduction in fungal burden” for “larvae survival incubated”, “by hematoxylin and eosin staining-based light microscopic analysis” for “(reference value: 80%)”; format: functional, organism-based
Candida albicans [5] = assay: Antibiofilm activity in Candida albicans ATCC 90028 assessed as beta-glucan uniform distribution at 20 uM after 18 hrs by Congo red staining-based confocal laser scanning microscopic analysis; format: functional, organism-based
Summary of the method: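 Mature C. albicans biofilm cells were stained with 2% Congo Red to detect β-glucan exposure. They were imaged by confocal laser scanning microscopy as fluorescence and fluorescence/DIC overlays. Treated biofilms were compared with untreated control biofilm.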

Candida albicans [6] = assay: Antibiofilm activity in Candida albicans ATCC 90028 assessed as cell membrane lysis at 20 uM after 18 hrs by acridine orange/ethidium bromide staining-based confocal laser scanning fluorescence microscopic analysis; format: functional, organism-based
Summary of the method: (§2)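 Unfixed biofilm cells were dual-stained in situ with acridine orange and ethidium bromide, each at 100 µg/mL. Confocal fluorescence and DIC imaging scored green AO nuclei, crescent-shaped chromatin, reddish-orange late apoptotic/necrotic cells and EB uptake, against untreated control biofilm. […]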

Candida albicans [7] = assay: Antibiofilm activity in Candida albicans ATCC 90028 assessed as late apoptotic morphological changes by measuring reddish-orange fluorescence at 20 uM after 18 hrs by acridine orange/ethidium bromide staining-based confocal laser scanning fluorescence microscopic analysis; format: functional, organism-based
Candida albicans [8] = assay: Disruption of cell wall in Candida albicans SC5314 assessed as decrease in chitin level by measuring chitin mean staining index at 20 uM after 18 hrs by calcofluor white staining-based flow cytometric analysis (reference value: 496 +/- 51); format: functional
Candida albicans [9] = assay: Disruption of cell wall in Candida albicans SC5314 assessed as decrease in chitin level by measuring chitin mean staining index at 0.07 uM after 18 hrs by calcofluor white staining-based flow cytometric analysis (reference value: 496 +/- 51); format: functional
Candida albicans [10] = assay: Induction of apoptosis in Candida albicans ATCC 90028 planktonic forms assessed as increase in DNA damage at 4 ug/ml by ethidium bromide staining based gel electrophoresis and confocal laser scanning microscopy; format: functional, organism-based
Candida albicans [11] = assay: Effect on dilpoid nuclei level in Candida albicans ATCC 90028 planktonic forms at 16 ug/ml by ethidium bromide staining based gel electrophoresis and confocal laser scanning microscopy; format: functional, organism-based
Candida albicans [12] = assay: Induction of apoptosis in Candida albicans ATCC 90028 planktonic forms assessed as accumulation at subG1 phase at 4 to 16 ug/ml by ethidium bromide staining based gel electrophoresis and confocal laser scanning microscopy; format: functional, organism-based
Candida albicans [13] = assay: Fungicidal activity against Candida albicans ATCC 90028 assessed as log reduction in cell viability at 10 uM in RPMI medium in presence of sorbitol; format: functional
Candida albicans [14] = assay: Induction of endochitinase release in Candida albicans ATCC 90028 assessed as p-nitrophenyl release from triacetylochitotriose substrate A at 20 uM by chitinolytic activity assay; format: functional, organism-based
Candida albicans [15] = assay: Induction of exochitinase release in Candida albicans ATCC 90028 assessed as p-nitrophenyl release from chitobioside substrate C at 20 uM by chitinolytic activity assay; format: functional, organism-based
Candida albicans [16] = assay: Inhibition of biofilm formation of Candida albicans ATCC 90028 at 248 uM […] by XTT assay; format: functional
Candida albicans [17] = assay: Induction of apoptosis in Candida albicans ATCC 90028 protoplast assessed as late apoptotic cells at 248 uM after 48 hrs Annexin V-FITC/propidium iodide staining based flow cytometric analysis (reference value: 0.3 +/- 0.30%); format: functional
Candida albicans [18] = assay: Induction of apoptosis in Candida albicans ATCC 90028 protoplast assessed as necrotic cells at 248 uM after 48 hrs Annexin V-FITC/propidium iodide staining based flow cytometric analysis (reference value: 0.33 +/- 0.20%); format: functional
Candida albicans [19] = assay: Antifungal activity against Candida albicans ATCC 90028 assessed as reduction in cell viability at 38 uM after 48 hrs in presence of ergosterol by XTT assay; format: functional
Candida albicans [20] = assay: (§3) Antifungal activity against Candida albicans ATCC 90028 infected in Galleria mellonella larvae infected with 31 uM compound pre-treated cell suspensions assessed as larvae survival incubated in dark for 144 hrs at 30 degC and measured every 24 hrs (reference value: 80%); format: functional
Candida albicans [21] = assay: Antifungal activity against Candida albicans ATCC 90028 infected in Galleria mellonella larvae infected with 31 uM compound pre-treated cell suspensions assessed as melanization incubated in dark for 144 hrs at 30 degC and measured every 24 hrs (reference value: 65%); format: functional
Galleria mellonella = assay: Toxicity in Candida albicans ATCC 90028 infected Galleria mellonella larvae infected with 31 uM compound pre-treated cell suspensions assessed as improvement in larvae health index scores incubated in dark for 144 hrs at 30 degC and measured every 24 hrs; format: organism-based; details: in vivo
Candida albicans [22] = assay: as §3, with “reduction in larval hemocytes” for “larvae survival”, “by hematoxylin and eosin staining-based light microscopic analysis” for “(reference value: 80%)”; format: functional, organism-based
Candida albicans [23] = assay: Antibiofilm activity in Candida albicans ATCC 90028 assessed as late apoptotic morphological changes by measuring reddish-orange fluorescence at 248 uM after 18 hrs by acridine orange/ethidium bromide staining-based confocal laser scanning fluorescence microscopic analysis; format: functional, organism-based; summary of the method: as §2
Candida albicans [24] = assay: Induction of apoptosis in Candida albicans ATCC 90028 planktonic forms assessed as increase in DNA damage at 1 ug/ml by ethidium bromide staining based gel electrophoresis and confocal laser scanning microscopy; format: functional, organism-based
Candida albicans [25] = assay: Induction of apoptosis in Candida albicans ATCC 90028 planktonic forms assessed as accumulation at subG1 phase at 1 to 128 ug/ml by ethidium bromide staining based gel electrophoresis and confocal laser scanning microscopy; format: functional, organism-based
Candida albicans [26] = assay: Induction of apoptosis in Candida albicans ATCC 90028 planktonic forms assessed as effect on DNA content of necrotic cells at 1 to 128 ug/ml by ethidium bromide staining based gel electrophoresis and confocal laser scanning microscopy; format: functional, organism-based
Candida albicans [27] = assay: Induction of chitinase release in Candida albicans ATCC 90028 assessed as p-nitrophenyl release from N-acetyl-beta-D-glucosaminide at 248 uM by chitinolytic activity assay; format: functional, organism-based
[28] = In-vitro chitinolytic activity of the compound assessed as p-nitrophenyl release from N-acetyl-beta-D-glucosaminide at 248 uM by chitinolytic activity assay; format: functional
Candida albicans [29] = assay: Induction of exochitinase release in Candida albicans ATCC 90028 assessed as p-nitrophenyl release from chitobioside substrate C at 248 uM by chitinolytic activity assay; format: functional, organism-based

**Q.** Which Activity (Candida albicans [1]) does the source give for `CC(Cn1cnc2c1c(=O)n(C)c(=O)n2C)OCc1cn(CCCn2nc3c(Br)c(Br)c(Br)c(Br)c3n2)nn1` (stereo not given) here?
**A.** 2.87%

**Q.** What about the survival at 20 µM (Candida albicans [2]) of the same compound?
**A.** 100%

**Q.** And the Activity (Candida albicans [3])?
**A.** 98%

**Q.** And the Activity (Candida albicans [4])?
**A.** Active

**Q.** What about the Activity (Candida albicans [5]) of the same compound?
**A.** Active

**Q.** What about the Activity (Candida albicans [6]) of the same compound?
**A.** Active

**Q.** And the Activity (Candida albicans [7])?
**A.** Active

**Q.** And the Activity_index (Candida albicans [8])?
**A.** 370

**Q.** And the Activity_index (Candida albicans [9])?
**A.** 53

**Q.** What about the Activity (Candida albicans [10]) of the same compound?
**A.** Active

**Q.** And the Activity (Candida albicans [11])?
**A.** inactive

**Q.** And the Activity (Candida albicans [12])?
**A.** inactive

**Q.** And the “log(activity)” value (Candida albicans [13])?
**A.** 6.74

**Q.** What about the Activity (Candida albicans [14]) of the same compound?
**A.** inactive

**Q.** And the Activity (Candida albicans [15])?
**A.** inactive

**Q.** Which results are given for `CC(CN1c2ccccc2Sc2ccccc21)OC(=O)OC(C)Cn1cnc2c1c(=O)n(C)c(=O)n2C` (stereo not given)?
**A.** inhibition at 248 µM (Candida albicans [16]): 61%; Activity (Candida albicans [17]): 0.1%; Activity (Candida albicans [18]): 95.9%; Activity (Candida albicans [19]): 92%; survival at 31 µM (Candida albicans [20]): 95%; Activity (Candida albicans [21]): 5 - 15%; Activity (Galleria mellonella): Toxic; Activity (Candida albicans [22]): Active; Activity (Candida albicans [23]): Active; Activity (Candida albicans [24]): inactive; Activity (Candida albicans [25]): inactive; Activity (Candida albicans [26]): inactive; Activity (Candida albicans [27]): inactive; Activity [28]: 0.01 to 0.03 µmol/min; Activity (Candida albicans [29]): inactive

From ChEMBL document CHEMBL4229342, “Synthesis of novel proxyphylline derivatives with dual Anti-Candida albicans and anticancer activity” (Eur J Med Chem, 2018)
